The values below come from ChEMBL document CHEMBL4261566, “New application of tiplaxtinin as an effective FtsZ-targeting chemotype for an antimicrobial study” (2017).

Broadly, the MIC90 is the lowest concentration that inhibits either 90% of growth or 90% of the strains tested, depending on the study. Higher therefore signals weaker potency.

Converted amounts (≈) assume the structure as drawn. The source made the active and inactive calls. No cut-off for these calls is given here. Some results are limits rather than exact numbers.

Test [1] has as its system Staphylococcus aureus. Briefly: Antibacterial activity against methicillin-resistant Staphylococcus aureus ATCC BAA-41 after 18 hrs by broth microdilution method. The format is functional. Particulars: ATCC BAA-41, 18 h.
In test [2] the test system is Escherichia coli. As to the kind of experiment: Antibacterial activity against Escherichia coli ATCC 25922 after 18 hrs by broth microdilution method. Type of test: functional. Particulars: ATCC 25922, 18 h. (In general: Broth dilution looks for growth in wells or tubes with falling amounts of substance.)
Test [3] relates to Pseudomonas aeruginosa. As to the kind of experiment: Antibacterial activity against Pseudomonas aeruginosa ATCC BAA-2108 after 18 hrs by broth microdilution method. Type of test: functional. Particulars: ATCC BAA-2108, 18 h.
The subject of test [4] is Staphylococcus aureus. Briefly: Antibacterial activity against methicillin-resistant Staphylococcus aureus ATCC BAA-1717 after 18 hrs by broth microdilution method. Particulars: ATCC BAA-1717, 18 h. Type of test: functional.
The subject of test [5] is Staphylococcus aureus. Briefly: Antibacterial activity against methicillin-resistant Staphylococcus aureus ATCC 43300 after 18 hrs by broth microdilution method. Type of test: functional. Particulars: ATCC 43300, 18 h.
In test [6] the test system is Enterococcus faecalis. Briefly: Antibacterial activity against Enterococcus faecalis ATCC 29212 after 18 hrs by broth microdilution method. Type of test: functional. Particulars: ATCC 29212, 18 h.
Test [7] deals with Bacillus subtilis. Briefly: Antibacterial activity against Bacillus subtilis 168 after 18 hrs by broth microdilution method. The format is functional. Particulars: subsp. subtilis str. 168, 18 h.
Test [8] concerns Staphylococcus aureus. As to the kind of experiment: Antibacterial activity against methicillin-resistant Staphylococcus aureus ATCC 33592 after 18 hrs by broth microdilution method. Type of test: functional. Particulars: ATCC 33592, 18 h.
The test system of test [9] is Staphylococcus aureus. Briefly: Antibacterial activity against methicillin-resistant Staphylococcus aureus USA300 417 after 18 hrs by broth microdilution method. Particulars: USA300 417, 18 h. Type of test: functional.
Test [10] has as its system Staphylococcus aureus. As to the kind of experiment: Antibacterial activity against Staphylococcus aureus ATCC 29213 after 18 hrs by broth microdilution method. The format is functional. Particulars: ATCC 29213, 18 h.
The test system of test [11] is Staphylococcus aureus. Briefly: Antibacterial activity against methicillin-resistant Staphylococcus aureus ATCC 33591 after 18 hrs by broth microdilution method. The format is functional. Particulars: ATCC 33591, 18 h.
Test [12] concerns Enterococcus faecium. Briefly: Antibacterial activity against vancomycin-resistant Enterococcus faecium ATCC 700221 after 18 hrs by broth microdilution method. Type of test: functional. Particulars: ATCC 700221, 18 h.
The test system of test [13] is Staphylococcus aureus. As to the kind of experiment: Antibacterial activity against Staphylococcus aureus ATCC 29247 after 18 hrs by broth microdilution method. Type of test: functional. Particulars: ATCC 29247, 18 h.
The test system of test [14] is Staphylococcus aureus. As to the kind of experiment: Antibacterial activity against methicillin-resistant Staphylococcus aureus USA300 2690 after 18 hrs by broth microdilution method. The format is functional. Particulars: USA300 2690, 18 h.
Test [15] relates to Staphylococcus aureus. As to the kind of experiment: Antibacterial activity against methicillin-resistant Staphylococcus aureus ATCC BAA-1747 after 18 hrs by broth microdilution method. The format is functional. Particulars: ATCC BAA-1747, 18 h.
Test [16] has as its system Staphylococcus aureus. As to the kind of experiment: Antibacterial activity against methicillin-resistant Staphylococcus aureus ATCC BAA-1720 after 18 hrs by broth microdilution method. Type of test: functional. Particulars: ATCC BAA-1720, 18 h.
The subject of test [17] is Enterococcus faecium. Briefly: Antibacterial activity against Enterococcus faecium ATCC 49624 after 18 hrs by broth microdilution method. The format is functional. Particulars: ATCC 49624, 18 h.
The target of test [18] is T1, Cell division protein FtsZ (Staphylococcus aureus) (UniProt P0A031).
T1 sequence (whole entry): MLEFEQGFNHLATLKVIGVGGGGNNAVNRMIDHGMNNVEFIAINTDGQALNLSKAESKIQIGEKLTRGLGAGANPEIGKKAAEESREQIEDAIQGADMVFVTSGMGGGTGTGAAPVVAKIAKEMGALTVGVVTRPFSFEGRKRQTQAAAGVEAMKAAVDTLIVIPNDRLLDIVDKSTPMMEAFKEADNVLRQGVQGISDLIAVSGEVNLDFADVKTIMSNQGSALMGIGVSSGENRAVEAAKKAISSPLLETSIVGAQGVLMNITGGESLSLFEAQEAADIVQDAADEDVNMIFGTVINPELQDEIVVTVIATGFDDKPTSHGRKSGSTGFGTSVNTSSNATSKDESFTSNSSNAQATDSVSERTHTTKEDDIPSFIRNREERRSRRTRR
Briefly: Induction of recombinant Staphylococcus aureus FtsZ polymerization at 10 ug/ml by 90degree light scattering-based fluorescence spectrometric analysis. The essentials: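 Recombinant S. aureus FtsZ cloned, overexpressed and purified. Polymerization followed over time by 90° light scattering in a thermostatically controlled fluorescence spectrometer, read as absorbance at 600 nm. Profiles recorded with and without compound. Methicillin served as the non-FtsZ-targeting control antibiotic.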

For test [19], the system named is Klebsiella pneumoniae. Briefly: Antibacterial activity against Klebsiella pneumoniae ATCC BAA-1144 after 18 hrs by broth microdilution method. Type of test: functional. Particulars: ATCC BAA-1144, 18 h.
Test [20] has as its system Staphylococcus epidermidis. As to the kind of experiment: Antibacterial activity against Staphylococcus epidermidis ATCC 12228 after 18 hrs by broth microdilution method. Particulars: ATCC 12228, 18 h. The format is functional.
Test [21] addresses T1, Cell division protein FtsZ (Staphylococcus aureus). As to the kind of experiment: Induction of recombinant Staphylococcus aureus FtsZ polymerization assessed as increase in size of polymers at 4 ug/ml preincubated for 10 mins followed by GTP addition and measured after 15 mins by transmission electron microscopic method.
The test system of test [22] is Staphylococcus aureus. Briefly: Bactericidal activity against Staphylococcus aureus ATCC 29213 assessed as reduction in bacterial load at MIC to 4 times MIC after 24 hrs relative to control. Type of test: functional. The method, boiled down:
(§1)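 Time-kill assay: a growing culture (S. aureus ATCC 29213 or B. subtilis 168) was exposed at time zero to 1×, 2× and 4× the MIC. Viable cell numbers were followed over 24 h, and the log reduction in viable count was recorded.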

For test [23], the target named is T1, Cell division protein FtsZ (Staphylococcus aureus). As to the kind of experiment: Induction of recombinant Staphylococcus aureus FtsZ polymerization assessed as increase in bundling of protein protofilaments at 4 ug/ml preincubated for 10 mins followed by GTP addition and measured after 15 mins by transmission electron microscopic method.
For test [24], the system named is Bacillus subtilis. Briefly: Bactericidal activity against Bacillus subtilis 168 assessed as reduction in bacterial load at MIC to 4 times MIC after 24 hrs relative to control. Type of test: functional, subsp. subtilis str. 168. The method, boiled down: as §1
Test [25] addresses T1, Cell division protein FtsZ (Staphylococcus aureus). As to the kind of experiment: Inhibition of recombinant Staphylococcus aureus FtsZ GTPase activity preincubated for 10 mins followed by GTP addition and measured after 30 mins.
The target is the same in test [26]. Briefly: Induction of recombinant Staphylococcus aureus FtsZ polymerization by 90degree light scattering-based fluorescence spectrometric analysis. The essentials:
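S. aureus FtsZ was cloned, overexpressed and purified. Polymerization was followed over time by 90° light scattering in a thermostatically controlled fluorescence spectrometer, […] change at 600 nm. Compound was tested at 2 to 8 μg mL–1 against a no-compound profile. Methicillin served as the non-FtsZ-targeting control antibiotic.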

Test [27] concerns the target T2, Cell division protein FtsZ (Bacillus subtilis (strain 168)) (UniProt P17865).
T2 sequence (whole entry): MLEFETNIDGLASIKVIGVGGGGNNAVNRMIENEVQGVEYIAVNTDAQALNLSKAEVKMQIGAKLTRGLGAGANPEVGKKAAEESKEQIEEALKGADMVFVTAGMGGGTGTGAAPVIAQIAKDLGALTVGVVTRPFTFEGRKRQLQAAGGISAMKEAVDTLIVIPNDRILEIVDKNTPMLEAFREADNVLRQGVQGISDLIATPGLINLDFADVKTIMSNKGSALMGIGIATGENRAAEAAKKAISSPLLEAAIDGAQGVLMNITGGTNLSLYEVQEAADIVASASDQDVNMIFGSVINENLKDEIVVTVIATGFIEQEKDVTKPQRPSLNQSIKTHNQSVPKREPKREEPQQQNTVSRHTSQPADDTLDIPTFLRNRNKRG
As to the kind of experiment: Inhibition of cell division function of FtsZ in Bacillus subtilis 168 assessed as increase in cell length at 2 ug/ml after 5 hrs by phase contrast light microscopic method. Particulars: Bacillus subtilis subsp. subtilis str. 168. The essentials: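 B. subtilis 168 cells were grown with or without 2 μg mL–1 compound. Cell morphology, including filamentation, was then examined by microscopy.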

Test [28] concerns Bacteria. Briefly: Induction of bacterial GFP-fused FtsZ polymerization expressed in Bacillus subtilis 168 assessed as misformation of Z-ring at 2 ug/ml after 4 hrs by fluorescence microscopic method. The method, boiled down: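 B. subtilis 168 carrying a GFP–FtsZ construct was treated with compound or with DMSO as control. Z-ring formation was then examined by fluorescence microscopy.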

As for `COc1cccc(OC)c1C(=O)N[C@@H]1C(=O)N2[C@@H]1SC(C)(C)[C@@H]2C(=O)O` [METHICILLIN], the MIC90 in test [1] is 1020 µg/mL (≈ 2690 µM); in [2], 3 µg/mL (≈ 7.89 µM); in test [3], over 256 µg/mL; in test [4] it was 512 µg/mL (≈ 1350 µM); in [5], 512 µg/mL (≈ 1350 µM); in [6] it was 0.75 µg/mL (≈ 1.97 µM). For the same molecule, the MIC90 in test [7] is under 1 µg/mL; in test [8], 512 µg/mL (≈ 1350 µM); in [9], 512 µg/mL (≈ 1350 µM); in [10], under 1 µg/mL; in test [11], 1020 µg/mL (≈ 2690 µM); in test [12], 1.5 µg/mL (≈ 3.94 µM). The MIC90 in test [13] was 6 µg/mL (≈ 15.8 µM); in test [14], 256 µg/mL (≈ 673 µM); in test [15] it was 256 µg/mL (≈ 673 µM); in test [16], 1020 µg/mL (≈ 2690 µM); in [17], 1.5 µg/mL (≈ 3.94 µM); in test [19], over 256 µg/mL. In [20], this molecule came in with an MIC90 of 0.75 µg/mL (≈ 1.97 µM). Further, the outcome in test [18] was inactive.
For `O=C(O)C(=O)c1cn(Cc2ccccc2)c2ccc(-c3ccc(OC(F)(F)F)cc3)cc12` [TIPLASININ], the result in test [21], in test [23] and in [28] was Active. Further, the MIC90 is 4 µg/mL (≈ 9.1 µM) in test [1]; over 48 µg/mL in test [2]; over 48 µg/mL in test [3]; 4 µg/mL (≈ 9.1 µM) in test [4]; 4 µg/mL (≈ 9.1 µM) in [5]; 4 µg/mL (≈ 9.1 µM) in [6]. Moreover, the MIC90 came to 2 µg/mL (≈ 4.55 µM) in [7]; 4 µg/mL (≈ 9.1 µM) in [8]; 2 µg/mL (≈ 4.55 µM) in test [9]; 2 µg/mL (≈ 4.55 µM) in [10]; 4 µg/mL (≈ 9.1 µM) in test [11]; 4 µg/mL (≈ 9.1 µM) in test [12]. The MIC90 was 2 µg/mL (≈ 4.55 µM) in [13]; 2 µg/mL (≈ 4.55 µM) in test [14]; 4 µg/mL (≈ 9.1 µM) in test [15]; 4 µg/mL (≈ 9.1 µM) in [16]; 4 µg/mL (≈ 9.1 µM) in test [17]; over 48 µg/mL in test [19]. For the same molecule, the MIC90 in test [20] amounted to 2 µg/mL (≈ 4.55 µM). Besides, the values for the Activity in [22], in [24] and in [26] were over 3 deltalog10CFU/ml, over 3 deltalog10CFU/ml and “Dose-dependent effect”, respectively. For the same molecule, in test [25], the inhibition result was “Dose-dependent effect”. The inhibition result in [27] was “Active”.
In turn, `CN[C@H](CC(C)C)C(=O)N[C@H]1C(=O)N[C@@H](CC(N)=O)C(=O)N[C@H]2C(=O)N[C@H]3C(=O)N[C@H](C(=O)N[C@H](C(=O)O)c4cc(O)cc(O)c4-c4cc3ccc4O)[C@H](O)c3ccc(c(Cl)c3)Oc3cc2cc(c3O[C@@H]2O[C@H](CO)[C@@H](O)[C@H](O)[C@H]2O[C@H]2C[C@](C)(N)[C@H](O)[C@H](C)O2)Oc2ccc(cc2Cl)[C@H]1O` [VANCOMYCIN] displayed an MIC90 in test [12] of over 96 µg/mL.
